Data published in PubChem BioAssay.
Active and inactive are the calls of the source. Unless noted, no stated cut-off is given here; in the data, active means inhibition above about 30%; inactive means the rest.

Tests used:
[1] = Her2 expression decrease, cell viability multiplex – SKBR3 breast tumor cells, AlphaScreen, ATP viability, primary screen (AID 461;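 active means Her2 level under about 52% in both replicate screens, with viability over 70% of control, limit read from the data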;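 on Her2 level: lower value means less Her2 protein in the cells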;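 on viability: percent of carrier control wells set as 100% viability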); conditions: SKBR3 Her2 protein level, 18-24 h, measured here: SKBR3 viability, ATP luminescence, at 10 µM
[2] = target: Receptor tyrosine-protein kinase erbB-2 (Homo sapiens) (UniProt P04626); test: as above; conditions: 18-24 h, at 10 µM, stronger effect = lower value
Receptor tyrosine-protein kinase erbB-2 (Homo sapiens), sequence (P04626 whole entry, looked up): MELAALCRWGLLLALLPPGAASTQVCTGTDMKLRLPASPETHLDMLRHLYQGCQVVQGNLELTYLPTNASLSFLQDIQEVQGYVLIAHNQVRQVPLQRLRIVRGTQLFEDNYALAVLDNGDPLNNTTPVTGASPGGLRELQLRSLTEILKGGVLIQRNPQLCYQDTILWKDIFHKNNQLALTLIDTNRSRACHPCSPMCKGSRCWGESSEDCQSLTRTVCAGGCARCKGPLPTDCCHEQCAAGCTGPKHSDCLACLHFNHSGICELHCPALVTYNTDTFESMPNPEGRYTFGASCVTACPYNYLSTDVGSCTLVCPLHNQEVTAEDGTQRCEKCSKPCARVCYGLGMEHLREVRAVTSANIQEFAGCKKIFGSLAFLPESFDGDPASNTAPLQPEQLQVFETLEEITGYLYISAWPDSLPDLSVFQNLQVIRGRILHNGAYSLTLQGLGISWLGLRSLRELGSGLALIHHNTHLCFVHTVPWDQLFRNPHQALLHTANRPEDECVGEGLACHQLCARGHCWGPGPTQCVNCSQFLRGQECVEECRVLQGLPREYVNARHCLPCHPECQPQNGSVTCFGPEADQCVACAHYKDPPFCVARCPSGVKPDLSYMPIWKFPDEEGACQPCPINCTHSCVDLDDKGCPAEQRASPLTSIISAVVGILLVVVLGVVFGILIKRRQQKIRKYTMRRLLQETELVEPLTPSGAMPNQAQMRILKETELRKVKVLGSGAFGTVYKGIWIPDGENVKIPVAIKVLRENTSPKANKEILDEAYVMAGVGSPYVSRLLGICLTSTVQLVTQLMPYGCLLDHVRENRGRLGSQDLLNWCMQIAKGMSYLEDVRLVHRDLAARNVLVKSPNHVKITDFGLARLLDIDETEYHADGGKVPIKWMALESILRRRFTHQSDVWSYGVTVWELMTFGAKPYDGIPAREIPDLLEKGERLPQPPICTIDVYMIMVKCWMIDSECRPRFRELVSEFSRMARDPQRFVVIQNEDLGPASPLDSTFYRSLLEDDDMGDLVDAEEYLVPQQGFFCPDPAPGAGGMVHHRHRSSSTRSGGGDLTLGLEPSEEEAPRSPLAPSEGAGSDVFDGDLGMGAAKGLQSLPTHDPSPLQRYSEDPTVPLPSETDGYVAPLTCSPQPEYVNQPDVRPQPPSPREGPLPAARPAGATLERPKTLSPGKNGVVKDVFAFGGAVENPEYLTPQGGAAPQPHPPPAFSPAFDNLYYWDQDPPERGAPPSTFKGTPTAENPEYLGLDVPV

[3] = reduced viability of SK-BR-3 breast cancer cells – cell-based, 24 h, human, pilot screen (AID 572;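 active means viability at or below 10% of carrier control in both of two separate runs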;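 further: compound exposure lasted between 18 and 24 h rather than exactly 24 h; 100% = carrier-treated control wells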); conditions: SK-BR-3 viability, CellTiter-Glo luminescence, at 10 µM, stronger effect = lower value
[4] = HUVEC growth inhibition – cell-based, human, primary screen (AID 575;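 active means viability at or below 30% in both replicate assays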;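 further: 100% = median of untreated cell wells with 0.1% DMSO on each plate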); conditions: HUVEC proliferation, CellTiter-Glo luminescence, 72 h; at 10 µM; stronger effect = lower value
Procedure, shortened: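 Test system: primary human umbilical vein endothelial cells. Quantity: 1250 cells/well. Compound: single 10 µM dose, 0.1% DMSO, from 5x medium stock. Timing: 72 h treatment at 37 °C. Detection: ATP-based CellTiter-Glo luminescent read. Benchmarks: vehicle and MePR control wells. Format: 384-well plates coated with collagen.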

[5] = H69AR cell proliferation blockers – human, duplicate replicates, primary screen (AID 580;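 active means viability at or under a set limit in both replicates, limit being median viability minus 3 SD, cut at about 48% in these data, passing the limit was not always enough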;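 further: 100% = mean luminescence of untreated wells and 0% = no signal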); conditions: H69AR lung tumor cells viability, ATP luminescence, 72 h; at 10 µM; stronger effect = lower value
[6] = MRP1 drug-resistance reversers in H69AR cells – cell-based, doxorubicin co-treatment, pilot screen (AID 601;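 active means viability loss from added drug above about 55%, and viability with drug at most 40%, in both replicates, limit read from the data, passing the limit was not always enough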); conditions: CellTiter-Glo, 72 h, at 10 µM; for differential viability (reversal): stronger effect = higher value
[7] = yeast transport mutant growth inhibition pilot in 384-well plates, post-Golgi transport modulator project (AID 636; in the data active means inhibition above about 31%); conditions: absorbance 615 nm, about 18 h, stronger effect = higher value
[8] = growth suppression of yeast trafficking mutant, preliminary HTS, modulators of trafficking downstream of Golgi apparatus project, 1536-format plate, OD 615 nm (AID 637); conditions: yeast transport mutant growth, absorbance 615 nm, 18 h; stronger effect = higher value
[9] = H69AR cells + 2 uM doxorubicin, measured here: viability with 2 uM doxorubicin, stronger effect = lower value
[10] = H69AR cells, compound alone cytotoxicity

Structure (SMILES) | viability [1] [%] | Her2 level [2] | viability [3] | viability [4] | viability [5] | differential viability (reversal) ([6]; H69AR cells + 2 uM doxorubicin) | viability [6, 9] [%] | viability [6, 10] [%] | inhibition [7] | inhibition [8]
CCOC(=O)CC(NS(=O)(=O)c1ccc(NC(C)=O)cc1)c1ccc(OCC)cc1 (stereo not given) | 115 | 100% (inactive) | 115% (inactive) | 110% (inactive) | 90.9% (inactive) | -2.94% (inactive) | 93.9 | 90.9 | -7.63% (inactive) | -4.91% (inactive)
Cc1ccc(C)c(N2CCN(Cc3nnnn3C3CCCCC3)CC2)c1 | 94 | 91% (inactive) | 94% (inactive) | 78.1% (inactive) | 71% (inactive) | -9.05% (inactive) | 80 | 71 | -3.25% (inactive) | 3.49% (inactive)
CN(C)c1cccc(C(=O)OCC(=O)NCc2ccco2)c1 | 102 | 86.5% (inactive) | 102% (inactive) | 87% (inactive) | 86.2% (inactive) | 7.69% (inactive) | 78.6 | 86.2 | -4.81% (inactive) | -2.22% (inactive)
COCCOC(=O)c1cc(C(=O)c2cc(F)ccc2O)coc1=N | 83.5 | 82.5% (inactive) | 83.5% (inactive) | 92% (inactive) | 91.1% (inactive) | -3.97% (inactive) | 95.1 | 91.1 | -1.56% (inactive) | -5.08% (inactive)
Cn1cccc1-c1nc2ccc(NC(=O)c3ccco3)cc2[nH]1 | 114 | 93% (inactive) | 114% (inactive) | 120% (inactive) | 77% (inactive) | -4.33% (inactive) | 81.4 | 77 | -2.76% (inactive) | -3.65% (inactive)
CCCCn1c(CN(C)Cc2ccccc2)nc2c1c(=O)n(C)c(=O)n2C | 83 | 101% (inactive) | 83% (inactive) | 71.1% (inactive) | 71.6% (inactive) | -7.99% (inactive) | 79.6 | 71.6 | -3.24% (inactive) | -0.63% (inactive)
O=C(CCc1ccc(S(=O)(=O)N2CCOCC2)cc1)NCCc1ccccn1 | 100 | 102% (inactive) | 100% (inactive) | 94.8% (inactive) | 87.9% (inactive) | -13.7% (inactive) | 102 | 87.9 | -1.04% (inactive) | -4.13% (inactive)
